# Assay results published in ChEMBL document CHEMBL1132342, “Novel hypotensive agents from Verbesina caracasana. 6. Synthesis and pharmacology of caracasandiamide” (1999).
# “And” between values parts separate entries of the source, which are not always exact repeats. Equal entries are not always repeated.
# Assays:
# Rattus norvegicus [1] = assay: Change in systolic blood pressure after iv administration of 400 ug/Kg compound (treatment with hexamethonium (5 mg/Kg, iv)in anesthetized rats; type: functional, Artery
# In short: (§1)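 Urethane-anesthetized male Wistar rats, 6 per group, received iv doses of 200-1600 µg/kg (ratio 2.0) given alone or under a pretreatment. Pretreatments were continuous iv papaverine infusion (1 mg/kg/min), reserpine 5 mg/kg/day ip for 2 days, or hexamethonium 5 mg/kg iv. Peak changes in femoral arterial BP and HR were recorded; values are mean ± SE.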
# Rattus norvegicus [2] = assay: Change in diastolic blood pressure after iv administration of 1600 ug/Kg in anesthetized rats; type: functional, Artery
# In short: (§2)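 Adult male Wistar rats under ip ethylurethane (10% w/v in saline, 1 mL/kg) with tracheal cannula and spontaneous breathing, kept at 37 °C. Arterial BP was recorded by femoral artery catheter; compound in saline (50 µL) was given via femoral vein at 50–3200 µg/kg, ratio 2.0. Peak change is given as mean ± SE, n = 12 (n = 7 at 3200 µg/kg).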
# Rattus norvegicus [3] = assay: Change in diastolic blood pressure after iv administration of 1600 ug/Kg in the presence of acetylcholine (agonist) in anesthetized rats; type: functional, Artery
# In short: (§3)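 Urethane-anesthetized male Wistar rats (16 rats, two equal groups) received 400 or 1600 µg/kg compound iv. Cardiovascular responses to iv agonist boluses (noradrenaline 1 µg/kg, acetylcholine 2.50 µg/kg, adrenaline, isoprenaline) were measured before and after compound dosing. Peak responses are given as mean ± SE; p < 0.05 versus control mean.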
# Rattus norvegicus [4] = assay: Change in diastolic blood pressure after iv administration of 3200 ug/Kg in anesthetized rats; type: functional, Artery; in short: as §2
# Rattus norvegicus [5] = assay: Change in diastolic blood pressure after iv administration of 400 ug/Kg in anesthetized rats; type: functional, Artery; in short: as §2
# Rattus norvegicus [6] = assay: Change in systolic blood pressure after iv administration of 800 ug/Kg compound (treatment with hexamethonium (5 mg/Kg, iv)in anesthetized rats; type: functional, Artery
# In short: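 Anesthetized rats, n = 6 per group, received iv doses of 200–1600 µg/kg (ratio 2.0) either alone (control) or under pretreatment: continuous iv papaverine infusion 1 mg/kg/min, reserpine 5 mg/kg/day ip for 2 days, or hexamethonium 5 mg/kg iv. Peak changes in BP, heart rate and dP/dt recorded; means ± SE, p < 0.05 versus control.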
# Rattus norvegicus [7] = assay: Change in systolic blood pressure after iv administration of 1600 ug/Kg compound (treatment with papaverine(1 mg/Kg/min, iv)in anesthetized rats; type: functional, Artery; in short: as §1
# Rattus norvegicus [8] = assay: Change in systolic blood pressure after iv administration of 1600 ug/Kg in anesthetized rats; type: functional, Artery
# In short: (§4)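 Male Wistar rats (299 ± 3 g) were anesthetized with ethylurethane ip, tracheally cannulated and breathing spontaneously, at 37 °C, and stabilized for 60 min. Doses of 50-3200 µg/kg (ratio 2.0) in saline were injected by femoral vein, 50 µL each. Recordings: femoral arterial BP, electromagnetic abdominal-aortic flow, SV from integrated pulsatile flow, polygraphic RF. Peak changes, mean ± SE, n = 12 (n = 7 at 3200).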
# Rattus norvegicus [9] = assay: Change in diastolic blood pressure after iv administration of 100 ug/Kg in anesthetized rats; type: functional, Artery; in short: as §2
# Rattus norvegicus [10] = assay: Change in heart rate after iv administration of 1600 ug/kg compound (treatment with papaverine(1 mg/kg/min, iv))in anesthetized rats; type: functional
# In short: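 In anesthetized male Wistar rats, responses to iv compound (200–1600 µg/kg, ratio 2.0) were measured alone and under three pretreatments: continuous iv papaverine infusion (1 mg/kg/min), ip reserpine (5 mg/kg/day for 2 days), or iv hexamethonium (5 mg/kg). Peak changes are given as mean ± SE, n = 6 per group; p < 0.05 versus control.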
# Rattus norvegicus [11] = assay: Change in heart rate after iv administration of 1600 ug/Kg in anesthetized rats; type: functional; in short: as §2
# Rattus norvegicus [12] = assay: Change in heart rate after iv administration of 4.12 uM/kg in anesthetized rats; type: functional
# Rattus norvegicus [13] = assay: Change in heart rate after iv administration of 400 ug/Kg in the presence of adrenaline (agonist) in anesthetized rats; type: functional; in short: as §3
# Rattus norvegicus [14] = assay: Change in heart rate after iv administration of 800 ug/kg compound (treatment with papaverine(1 mg/kg/min, iv))in anesthetized rats; type: functional; in short: as §1
# Rattus norvegicus [15] = assay: Change in mean aortic flow after iv administration of 3200 ug/Kg in anesthetized rats; type: functional; in short: as §4
# Rattus norvegicus [16] = assay: Change in mean aortic flow after iv administration of 50 ug/Kg in anesthetized rats; type: functional; in short: as §4
# Rattus norvegicus [17] = assay: Maximum rate of rise of the left ventricular isovolumetric pressure was measured after iv administration of 50 ug/Kg in anesthetized rats; type: functional, Heart left ventricle
# In short: (§5)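 Urethane-anesthetized (10% w/v, […] ip in saline) adult male Wistar rats, trachea cannulated, breathing spontaneously, 37 °C. Femoral artery catheter for blood pressure, femoral vein for dosing. Sequential iv doses 50–3200 µg/kg (ratio 2.0) in saline, each given after parameters returned to baseline. Peak changes recorded; means ± SE, n = 12 (n = 7 at 3200 µg/kg).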
# Rattus norvegicus [18] = assay: Maximum rate of rise of the left ventricular isovolumetric pressure was measured after iv administration of 800 ug/Kg in anesthetized rats; type: functional, Heart left ventricle; in short: as §5
# Rattus norvegicus [19] = assay: Maximum rate of rise of the left ventricular isovolumetric pressure was measured after iv administration of 400 ug/Kg in the presence of acetylcholine (agonist) in anesthetized rats; type: functional, Heart left ventricle
# In short: (§6)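 Anesthetized male Wistar rats, two groups of 8, received 400 or 1600 µg/kg iv. Before and after this dose, iv agonist challenges were given: noradrenaline 1 µg/kg, adrenaline, acetylcholine 2.50 µg/kg, or isoprenaline. Systolic/diastolic BP, heart rate and dP/dt responses were recorded before (control) and after dosing; significance was set at p < 0.05 versus control.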
# Rattus norvegicus [20] = assay: Change in respiratory frequency after iv administration of 200 ug/Kg in anesthetized rats; type: functional; in short: as §4
# Rattus norvegicus [21] = assay: Maximum rate of rise of the left ventricular isovolumetric pressure was measured after iv administration of 3200 ug/Kg in anesthetized rats; type: functional, Heart left ventricle; in short: as §5
# Rattus norvegicus [22] = assay: Maximum rate of rise of the left ventricular isovolumetric pressure was measured after iv administration of 4.12 uM/Kg in anesthetized rats; type: functional, Heart left ventricle
# Rattus norvegicus [23] = assay: Maximum rate of rise of the left ventricular isovolumetric pressure was measured after iv administration of 1600 ug/Kg in the presence of adrenaline (agonist) in anesthetized rats; type: functional, Heart left ventricle; in short: as §6
# Rattus norvegicus [24] = assay: Maximum rate of rise of the left ventricular isovolumetric pressure was measured after iv administration of 1600 ug/Kg in the presence of isoprenaline (agonist) in anesthetized rats; type: functional, Heart left ventricle; in short: as §6
# Rattus norvegicus [25] = assay: Maximum rate of rise of the left ventricular isovolumetric pressure was measured after iv administration of 100 ug/Kg in anesthetized rats; type: functional, Heart left ventricle; in short: as §5
# Rattus norvegicus [26] = assay: Change in stroke volume after iv administration of 100 ug/Kg in anesthetized rats; type: functional; in short: as §4
structure (smiles),measurement,setting,value
COc1ccc(C2C(c3ccc(OC)c(OC)c3)[C@H](C(=O)NCCCC/N=C(\N)NCC=C(C)C)[C@@H]2C(=O)NCCCC/N=C(\N)NCC=C(C)C)cc1OC (some centres undefined) [CARACASANDIAMIDE],BP,Rattus norvegicus [1],-41 mmHg
same,BP,Rattus norvegicus [2],-43 mmHg
same,Change in BP,Rattus norvegicus [2],-55%
same,BP,Rattus norvegicus [3],-54 mmHg
same,BP,Rattus norvegicus [4],-53 mmHg
same,Change in BP,Rattus norvegicus [4],-68%
same,BP,Rattus norvegicus [5],-17 mmHg
same,Change in BP,Rattus norvegicus [5],-22%
same,BP,Rattus norvegicus [6],-50 mmHg
same,BP,Rattus norvegicus [7],-33 mmHg
same,BP,Rattus norvegicus [8],-41 mmHg
same,Change in BP,Rattus norvegicus [8],-39%
same,BP,Rattus norvegicus [9],10 mmHg
same,Change in BP,Rattus norvegicus [9],13%
same,Heart rate,Rattus norvegicus [10],-31 beats min-1
same,Change in heart rate,Rattus norvegicus [11],-8%
same,Heart rate,Rattus norvegicus [11],-30 beats min-1
same,Heart rate,Rattus norvegicus [12],-35 beats min-1
same,Heart rate,Rattus norvegicus [13],24 beats min-1
same,Heart rate,Rattus norvegicus [14],-17 beats min-1
same,Change in mean aortic flow,Rattus norvegicus [15],-56%
same,Mean aortic flow,Rattus norvegicus [15],-41 mL/min
same,Change in mean aortic flow,Rattus norvegicus [16],26%
same,Mean aortic flow,Rattus norvegicus [16],19 mL/min
same,Change in dP/dt,Rattus norvegicus [17],17%
same,dP/dt,Rattus norvegicus [17],1070 mmHg s-1
same,Change in dP/dt,Rattus norvegicus [18],54%
same,dP/dt,Rattus norvegicus [18],3282 mmHg s-1
same,dP/dt,Rattus norvegicus [19],-5820 mmHg s-1
same,Change in respiratory frequency,Rattus norvegicus [20],9 beats min-1 and 9%
same,Change in dP/dt,Rattus norvegicus [21],77%
same,dP/dt,Rattus norvegicus [21],4708 mmHg s-1
same,dP/dt,Rattus norvegicus [22],3991 mmHg s-1
same,dP/dt,Rattus norvegicus [23],2739 mmHg s-1
same,dP/dt,Rattus norvegicus [24],14552 mmHg s-1
same,Change in dP/dt,Rattus norvegicus [25],18%
same,dP/dt,Rattus norvegicus [25],1129 mmHg s-1
same,Change in stroke volume,Rattus norvegicus [26],10%
same,Stroke volume,Rattus norvegicus [26],20 µL
